Experimental data: ChEMBL document CHEMBL1121913, “Inactivation of liver alcohol dehydrogenases and inhibition of ethanol metabolism by ambivalent active-site-directed reagents” (J Med Chem, 1981)

Experiments:
[1] = The compound was tested for the ability to inactivate mouse liver alcohol dehydrogenase in the absence of NAD+K
How it was run: (§1)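 Mouse liver ADH, fourfold purified ((NH₄)₂SO₄ 45–65% cut, DEAE-cellulose), incubated at about 0.2 mg/mL with 0.2 mM reagent in 0.1 M Na₂P₂O₇ pH 8, 25 °C; coenzyme, when present, added 1 min before inactivator. Apparent second-order rate constant derived assuming reaction first order in reagent.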

[2] = The compound was tested for the ability to inactivate rat liver alcohol dehydrogenase in the absence of NAD+K
How it was run: (§2)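 Rat liver enzyme purified 15-fold ((NH₄)₂SO₄ 35–75%, DEAE-cellulose). Inactivation with 0.2 mM reagent, 0.1 M pyrophosphate buffer pH 8, 25 °C, enzyme near 0.2 mg/mL; NAD⁺ preincubated 1 min with enzyme before reagent addition. Apparent second-order constants computed on assumption of first-order dependence on reagent.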

[3] = biological target: T1, Alcohol dehydrogenase (Equus caballus) (UniProt P00327+P00328); experiment: The compound was tested for the ability to inactivate horse liver alcohol dehydrogenase in the absence of NAD+k
[4] = The compound was tested for the ability to inactivate rat liver alcohol dehydrogenase in the presence of 1 mM NAD+K; how it was run: as §2
[5] = biological target: T1, Alcohol dehydrogenase (Equus caballus); experiment: The compound was tested for the ability to inactivate horse liver alcohol dehydrogenase in the presence of 1 mM NAD+k
[6] = biological target: T2, Alcohol dehydrogenase (Homo sapiens) (UniProt P07327+P08319+P00325+P00326+P40394+P11766+P28332); experiment: (§3) The compound was tested for the ability to inactivate human liver alcohol dehydrogenase in the absence of NAD+K
How it was run: (§4)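 Human liver ADH, purified on carboxymethyl- and DEAE-cellulose plus (NH₄)₂SO₄ (60%) with 5% ethanol throughout, ethanol dialysed out. Inactivation at 25 °C in 0.1 M Na₂P₂O₇, pH 8, enzyme about 0.2 mg/mL, 0.2 mM reagent; NAD⁺ added 1 min before reagent where used. Apparent second-order constant calculated assuming first order in reagent.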

[7] = biological target: T2, Alcohol dehydrogenase (Homo sapiens); experiment: The compound was tested for the ability to inactivate human liver alcohol dehydrogenase in the presence of 1 mM NAD+k; how it was run: as §4
[8] = The compound was tested for the ability to inactivate mouse liver alcohol dehydrogenase in the presence of 1 mM NAD+K; how it was run: as §1
[9] = tested on: Mus musculus; experiment: (§5) Percent inhibition of rate of ethanol metabolism in mice at dose 0.13 mmol/kg; format: functional
How it was run: (§6)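 Fed male Swiss-Webster mice (20–25 g), four or five per group; compound suspended in sterile 0.9% saline, single i.p. dose 22–24 h before i.p. ethanol 3 g/kg (40% w/v in saline). Tail-vein blood ethanol by GC (1-propanol internal standard); elimination rate = β slope × dose/extrapolated zero-time level. Liver ADH afterwards: homogenate activity with ethanol/NAD⁺ minus 10 mM pyrazole control, per mg protein.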

[10] = tested on: Rattus norvegicus; experiment: (§7) Percent inhibition of rate of ethanol metabolism in rats at dose 0.13 mmol/kg; format: functional
How it was run: as §6, with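 “Male Sprague-Dawley rats (160–200” for “Fed male Swiss-Webster mice (20–25”, “two” for “four or five”, “experiment;” for “group;”, “2” for “3”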

[11] = (§8) Percent inhibition of Alcohol dehydrogenase activity in mice liver at dose 0.13 mmol/kg; format: tissue-based; how it was run: as §6
[12] = tested on: Mus musculus; experiment: Percent inhibition of recovery of rotarod performance in mice at dose 0.13 mmol/kg; format: functional
How it was run: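 Mice trained to hang on a 2-cm rod rotating at 7 rpm, two 15-min periods. Reagent given ip 22 h before ethanol 3 g/kg; five mice per dose, five vehicle controls. Impairment = 100(15 − minutes on rod)/15, probit-transformed; t1/2 for regaining 50% performance by regression. Inhibition = [t1/2(treated) − t1/2(control)]/t1/2(treated).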

[13] = (§9) Percent inhibition of Alcohol dehydrogenase activity in rat liver at dose 0.13 mmol/kg; format: tissue-based
How it was run: as §6, with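 “Male Sprague-Dawley rats (160–200” for “Fed male Swiss-Webster mice (20–25”, “two” for “four or five”, “experiment;” for “group;”, “2” for “3”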

[14] = The compound was tested for the ability to inactivate mouse liver alcohol dehydrogenase in the presence of 1 mM NAD+K; Slow inactivation
[15] = biological target: T2, Alcohol dehydrogenase (Homo sapiens); experiment: as §3; remark: listed apart in the source
How it was run: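 Human liver ADH purified by CM- and DEAE-cellulose chromatography and (NH₄)₂SO₄ precipitation, with 5% ethanol removed by dialysis. Enzyme about 0.2 mg/mL with 0.2 mM reagent in 0.1 M Na₂P₂O₇, pH 8, 25 °C, no coenzyme. Apparent second-order rate constant assumes first order in reagent.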

[16] = Toxic effect in rats; format: toxicity, organism-based; settings: rat, in vivo
How it was run: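 Male Sprague-Dawley rats (160–200 g), two per dose; single i.p. dose of compound suspended in sterile 0.9% saline. Acute lethality scored over 24 h after dosing.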

[17] = Toxic effect in mice; format: toxicity, organism-based; settings: mouse, in vivo
How it was run: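 Male Swiss-Webster mice (20–25 g); single i.p. dose of compound suspended in sterile 0.9% saline. Acute lethality scored over 24 h; LD₅₀ with limits at p ≤ 0.05 from three doses on 15 mice.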

[18] = as §5; settings: in the assay text read “0.48 mmol/kg” for “0.13 mmol/kg”
How it was run: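 Mice (male Swiss-Webster, fed) dosed ip with reagent in saline 22–24 h before ethanol 3 g/kg ip. Tail-vein blood (5 µL) deproteinized with Ba(OH)₂/ZnSO₄, 1-propanol internal standard, analyzed by GC with flame-ionization detection. Elimination slope fitted excluding absorption (1–2 h), multiplied by r (dose / theoretical zero-time blood level) to give metabolic rate. Four or five mice per group.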

[19] = as §9; format: tissue-based; remark: listed apart in the source
How it was run: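 Fed male Sprague-Dawley rats (160–200 g) received a single ip saline-suspended reagent dose, then ethanol 2 g/kg ip (40% w/v in saline) 22–24 h afterwards. Liver excised when blood ethanol neared zero, homogenized on ice, centrifuged. Activity = initial rate with ethanol and NAD⁺ minus rate in control assay containing 10 mM pyrazole, expressed per mg protein. Two rats per experiment.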

[20] = as §8; format: tissue-based; remark: listed apart in the source
How it was run: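 Male Swiss-Webster mice (20–25 g), fed, given one ip dose of reagent suspended in sterile 0.9% saline, then ethanol 3 g/kg ip (40% w/v in saline) 22–24 h later. Liver removed once blood ethanol approached zero, chilled, homogenized, clarified by centrifugation. ADH activity taken as initial-velocity difference, ethanol/NAD⁺ assay minus same assay with 10 mM pyrazole, per mg protein. Four or five mice per group.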

[21] = biological target: T1, Alcohol dehydrogenase (Equus caballus); experiment: The compound was tested for the ability to inactivate horse liver alcohol dehydrogenase in the presence of 1 mM NAD+K
[22] = biological target: T1, Alcohol dehydrogenase (Equus caballus); experiment: The compound was tested for the ability to inactivate horse liver alcohol dehydrogenase in the presence of 0.2 mM NAD+K
[23] = tested on: Rattus norvegicus; experiment: as §7; format: functional; remark: listed apart in the source
How it was run: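 Rats (male Sprague-Dawley, fed) pretreated ip with reagent suspended in saline 22–24 h before ethanol 2 g/kg ip. Serial 5 µL tail-vein samples, Ba(OH)₂/ZnSO₄ deproteinization with 1-propanol internal standard, GC-FID. Metabolic rate = blood-ethanol decline slope × ratio of dose to extrapolated zero-time blood level. Two rats per experiment.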

Row | Rate constant [1] | Rate constant [2] | Rate constant [3] | Rate constant [4] | Rate constant [5] | Rate constant [6] | Rate constant [7] | SMILES | further results
1 | 0.0817 M⁻¹ s⁻¹ | 0.2 M⁻¹ s⁻¹ | 0.167 M⁻¹ s⁻¹ | 0.2 M⁻¹ s⁻¹ | 0.0817 M⁻¹ s⁻¹ | 0.383 M⁻¹ s⁻¹ | 4 M⁻¹ s⁻¹ | O=C(O)CCCCCCCCNC(=O)CBr | –
2 | 0.0817 M⁻¹ s⁻¹ | 0.2 M⁻¹ s⁻¹ | 0.105 M⁻¹ s⁻¹ | 0.0667 M⁻¹ s⁻¹ | 0.12 M⁻¹ s⁻¹ | 0.112 M⁻¹ s⁻¹ | 0.833 M⁻¹ s⁻¹ | O=C(O)CCCCCCCNC(=O)CBr | –
3 | 2.88 M⁻¹ s⁻¹ | 1.15 M⁻¹ s⁻¹ | 5.33 M⁻¹ s⁻¹ | 0.383 M⁻¹ s⁻¹ | 0.283 M⁻¹ s⁻¹ | 0.433 M⁻¹ s⁻¹ | 4.83 M⁻¹ s⁻¹ | O=C(CBr)Nc1ccc(Oc2ccc(C(=O)O)cc2)cc1 | Rate constant [8]: 0.183 M⁻¹ s⁻¹
4 | 0.127 M⁻¹ s⁻¹ | 0.183 M⁻¹ s⁻¹ | 0.0983 M⁻¹ s⁻¹ | 0.0133 M⁻¹ s⁻¹ | 0.00833 M⁻¹ s⁻¹ | 0.112 M⁻¹ s⁻¹ | 0.138 M⁻¹ s⁻¹ | O=C(O)CCCCCCNC(=O)CBr | –
5 | – | – | – | – | – | – | – | CS(=O)(=O)OCC(=O)Nc1ccc(CCCC(N)=O)cc1 | inhibition [18]: 43%; inhibition [19]: 35%; inhibition [20]: 38%; inhibition in vivo at 130 µmol/kg [12]: 70%; Rate constant [21]: 0.4 M⁻¹ s⁻¹; LD50 [16]: > 480 µmol/kg; Rate constant [22]: 0.217 M⁻¹ s⁻¹; inhibition in vivo at 130 µmol/kg [23]: 15%; LD50 [17]: > 480 µmol/kg
6 | 0.717 M⁻¹ s⁻¹ | 0.317 M⁻¹ s⁻¹ | 2 M⁻¹ s⁻¹ | 0.0167 M⁻¹ s⁻¹ | 0.0533 M⁻¹ s⁻¹ | 2.33 M⁻¹ s⁻¹ | 5.33 M⁻¹ s⁻¹ | O=C(O)CCCCCCCCCCCNC(=O)CBr | –

Row | SMILES | Rate constant [1] | Rate constant [2] | Rate constant [3] | Rate constant [4] | Rate constant [5] | Rate constant [6] | Rate constant [7] | further results
7 | NC(=O)CBr | 0.147 M⁻¹ s⁻¹ | 0.0883 M⁻¹ s⁻¹ | 0.0267 M⁻¹ s⁻¹ | – | 0.000167 M⁻¹ s⁻¹ | – | 0.0483 M⁻¹ s⁻¹ | inhibition in vivo at 130 µmol/kg [9]: 18%; inhibition in vivo at 130 µmol/kg [10]: 11%; inhibition [11]: 27%; inhibition in vivo at 130 µmol/kg [12]: 28%; inhibition [13]: 0%; Rate constant [14]: Slow inactivation; Rate constant [15]: 0.0483 M⁻¹ s⁻¹; LD50 [16]: 270 µmol/kg; LD50 [17]: 270 µmol/kg
